Sampled rows, rich in hits. Any-hit rate of the full collection: about 1.2%.
AF4-AF9 inh – inhibitors of human MLL-AF4/AF9 interaction. AlphaScreen, biotin-AF4 peptide binding to FLAG-AF9. inhibition, % at 10 µM. AID 651704. actives 0.47% (n = 350,000). P42568;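 active = every replicate reaching a set inhibition limit, whatever the replicate mean, cut at about 25% in these data; inconclusive = mean inhibition reaches that limit but some replicates miss it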;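 also: 0% = plate neutral control median and 100% = total signal loss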
Glyco luc inh – blocks N-linked glycosylation in D54 reporter cells; D54 ERlucT glycosylation luciferase reporter, 24 h; percent of 100 nM tunicamycin response; reporter increase, % at 12.5 µM; actives 0.23% (n = 360,000); AID 588692;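 active = mean luciferase reporter signal, scaled so untreated is 0 and the glycosylation-blocking control 100, at or above a set limit in every replicate; inconclusive = mean reaches the limit but not every replicate does; inactive = mean below the limit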;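 also: luciferase carries N-glycosylation sites so blocking glycosylation raises the light; 0% = median of neutral control wells and 100% = median of 100 nM tunicamycin wells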
FN deposit inh – fibronectin deposition inhibition; AH1F fibroblasts, Alexa488-fibronectin deposition fluorescence, overnight; inhibition, % at 12.6 µM; actives 0.086% (n = 350,000); AID 743247;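 active = mean inhibition across replicates of 30% or more, regardless of how many single replicates reach that level; inconclusive = mean under 30% yet at least half of replicates reach 30%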;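 also: positive control wells lacked labelled fibronectin entirely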
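Measured by – fluorescence 485/525 nm · System – AH1F fibroblast monolayer, labelled fibronectin deposition · Amount – 10000 cells per well · Buffer or medium – serum-reduced DMEM (2% serum) · Doses – single dose, pinned · Also added – fluorescent fibronectin at 24 nM final · Schedule – 1 h cell attachment, overnight exposure to compound and label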
RAD52 anneal inh – RAD52 (human) annealing inhibition; recombinant RAD52 DNA annealing, FRET fluorescence; actives 0.46% (n = 360,000); P43351; inhibition, % at 18.7 µM; AID 651710;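 active = every replicate showing at least 50% inhibition; inconclusive = mean inhibition at least 50% but not in every replicate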
Target sequence (P43351 whole entry, looked up): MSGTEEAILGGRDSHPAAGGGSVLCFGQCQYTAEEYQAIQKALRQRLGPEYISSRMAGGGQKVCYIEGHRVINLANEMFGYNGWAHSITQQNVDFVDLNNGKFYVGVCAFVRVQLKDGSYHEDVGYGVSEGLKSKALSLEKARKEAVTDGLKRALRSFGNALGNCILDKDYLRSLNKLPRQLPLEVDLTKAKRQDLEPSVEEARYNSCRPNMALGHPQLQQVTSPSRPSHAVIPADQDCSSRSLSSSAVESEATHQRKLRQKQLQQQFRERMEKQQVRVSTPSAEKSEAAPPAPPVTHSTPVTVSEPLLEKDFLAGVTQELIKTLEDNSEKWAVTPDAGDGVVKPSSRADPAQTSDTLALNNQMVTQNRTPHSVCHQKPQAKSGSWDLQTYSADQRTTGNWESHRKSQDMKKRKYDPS
RAD54 inh – blocks human RAD54 Holliday junction branch migration. Q92698. AID 602329. FAM/BHQ fluorescence. actives 0.14% (n = 360,000). inhibition, % at 10.4 µM;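 active = mean normalized replicate activity at least 40 and at least half of replicates scoring 40 or more; inconclusive = only one of the two criteria met; inactive = mean below 40 and under half of replicates reaching 40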;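 also: 0% = median of neutral control wells and 100% = median of positive control wells; inhibitors cause a drop in the FAM fluorescence signal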
NSD2 HMT inh – NSD2 (human) methyltransferase inhibition | O96028 | NSD2 peptide methylation, AlphaScreen, 120 min | inhibition, % at 12.5 µM | actives 0.54% (n = 310,000) | AID 743445; in the data active = inhibition above about 50%
Active calls of the source: *; ? = inconclusive; . = no result shown; ! = not confirmed by another sample.

SMILES	AF4-AF9 inh	Glyco luc inh	FN deposit inh	RAD52 anneal inh	RAD54 inh	NSD2 HMT inh
COc1ccc(NC(=O)c2cc(S(=O)(=O)N(C)C)ccc2N2CCCC2)cc1Cl	3	36*	5	-6	.	-1
COc1ccc(C(=O)NCc2nnc(SCC(=O)NO)n2Cc2ccccc2)cc1	26*	41*	-6	-2	.	6
Cc1nn(-c2ccccc2)c(N)c1N=Nc1ccccc1	31*	-7	-1	-3	.	11
CN(C)CCCN(C(=O)COc1ccc(Cl)cc1)c1nc2cc3c(cc2s1)OCCO3	9	-1	0	60*	20	3
CC(=O)Nc1ccc(NC(=O)C2(C)Cc3c(-c4cccc(NC(C)=O)c4)ccnc3O2)cc1 (centres undefined)	2	2	13	1	-6	0
COc1ccc2c3c(n(C)c2c1)[C@H](CO)N(Cc1nccs1)CC31CCN(C(C)=O)CC1	5	.	.	.	.	.
Cc1cc(C)n(/C(=C\N(C)C)C(=O)c2cccc([N+](=O)[O-])c2)n1	51*	0	-4	-3	7	0
C[C@@H]1CCCCO[C@H](CN(C)S(=O)(=O)c2cn(C)cn2)[C@@H](C)CN([C@@H](C)CO)C(=O)c2cc(NC(=O)C3CCCCC3)ccc2O1	-3	.	.	4	-2	.
Cn1nc(C(F)(F)F)c(/C=N/OC(=O)c2ccccc2)c1SCc1ccc(Cl)cc1	.	73*	1	.	-7	2
COc1ccc(C2Nc3ccc4ccccc4c3-c3c2c(=O)oc2ccccc32)cc1 (centres undefined)	.	109*	.	.	1	-3
CN(C)CC#Cc1ccc([C@H]2[C@H]3CN(CC4CCOCC4)CCCCN3[C@H]2CO)cc1	-4	.	.	38	-11	.
COc1ccc2c(c1)[C@H]1[C@H](CO2)[C@H](c2ccccc2)[C@]2(C)C(=O)Nc3cc(Cl)ccc3C(=O)N12	.	64*	.	.	-1	.
CCCCCC1NC(=O)NC1CCCCCC(=O)O (centres undefined)	.	3	0	.	-23	-2
CCc1ccc(/C=N/NC(=O)c2cc(-c3ccncc3)nc3ccccc23)s1	.	30*	13	.	.	-1
Nc1ccc(Nc2ccccc2)c(S(=O)(=O)O)c1	13	2	-4	-60	9	94*
CC(=O)c1cccc(-c2ccnc3c2CC(C(=O)NCc2ccco2)O3)c1 (centres undefined)	-1	32*	-4	-10	-7	-4
CC(C)N(C(=O)Nc1ccc2nsnc2c1)C(C)C	-1	.	9	-2	.	104*
Cn1c(=O)cc(SCC(=O)N2CCCC2)c2ccc(Cl)cc21	.	.	.	.	-3	-1
CCOc1ccc(NCc2cccn2-c2nnc(N3CCC(C(=O)NCCCN4CC(C)CC(C)C4)CC3)s2)cc1 (centres undefined)	40*	0	-3	18	16	45
O=C(c1ccco1)N(c1ccccn1)c1ccccn1	.	1	5	.	-17	-8
CC(C)C#Cc1cnc2c(c1)C(=O)N([C@@H](C)CO)C[C@@H](C)[C@H](CN(C)Cc1cncnc1)O2	-2	.	.	1	6	.
N#CC1=C(N)Oc2c(ccc3cccnc23)C1c1ccccc1 (centres undefined)	6	2	36*	-32	-12	2
CCCc1cc(C(=O)N2CCN(C(c3ccccc3)c3ccccc3)CC2)no1	50*	-3	-9	-6	3	.
CNC[C@H]1Oc2ncc(C#CC3CCCC3)cc2C(=O)N([C@@H](C)CO)C[C@H]1C	-3	.	7	38	12	.
CC1(C)CCCN(C(=O)c2coc(=O)c(Br)c2)C1	.	3	.	.	-7	114*
SMILES	AF4-AF9 inh	Glyco luc inh	FN deposit inh	RAD52 anneal inh	RAD54 inh	NSD2 HMT inh
CCN1c2ccccc2N(C)C1(C)c1ccccc1 (centres undefined)	.	0	.	.	-12	63*
O=C(C[C@@H]1C[C@@H]2c3cc(NC(=O)Cc4ccncc4)ccc3O[C@@H]2[C@H](CO)O1)NCc1cccnc1	-1	.	-5	6	-10	.
Cc1ccc(S(=O)(=O)Nc2ccc3c(c2)CC(=O)N([C@@H](C)CO)C[C@H](C)[C@H](CN(C)C(=O)NC2CCCCC2)O3)cc1	4	.	.	9	9	.
C=C1C(=O)O[C@@H]2C[C@@H](C)[C@@H]3C=CC(=O)[C@@]3(C)[C@@H](OC(C)=O)[C@H]12	-12	.	39*	-20	.	.
O=C1Nc2ccc(Br)cc2C1=Nc1cccnc1	0	6	-2	-15	-13	67*
COc1ccccc1CCNC(=O)C1CCC(=O)N(Cc2ccccc2OC)C1 (centres undefined)	2	3	2	-12	-6	2
CCC(=O)Nc1ccc2c(c1)C(=O)N(C)C[C@H](OC)[C@@H](C)CN(C(=O)CN1CCOCC1)[C@H](C)CO2	.	.	6	.	.	.
Cc1ccc2nc(SCC(=O)Nc3ccc4sc(C)nc4c3)c(C#N)cc2c1	.	33*	.	.	0	-1
COCCN(C(=O)CCl)C(C(=O)NC1CCCCC1)c1ccccc1C (centres undefined)	5	30*	-3	-12	2	1
CN1CCN(C(=O)C[C@@H]2CC[C@@H]3[C@H](COC[C@H](O)CN3C(=O)C3CCOCC3)O2)CC1	-9	.	-2	-38	7	.
C[C@@H]1CCCCO[C@H](CN(C)S(=O)(=O)c2cn(C)cn2)[C@H](C)CN([C@H](C)CO)C(=O)c2cc(NC(=O)CCCN(C)C)ccc2O1	-2	.	.	-7	-1	.
CCCNC(=O)N(C)C[C@H]1Oc2cc(-c3cccnc3)ccc2S(=O)(=O)N([C@@H](C)CO)C[C@H]1C	-1	.	.	-1	0	.
S=C(Nc1ccc2nsnc2c1)N1CCCCCC1	2	-4	.	-27	.	153*
C[C@H](CO)N1C[C@H](C)[C@@H](CN(C)C)OCCCC[C@H](C)Oc2ccc(NS(C)(=O)=O)cc2C1=O	.	.	-4	.	.	.
CC(=O)N1[C@@H]2c3ccc(-c4ccccc4)c(=O)n3C[C@H]1[C@H](CO)[C@H]2C(=O)N1CCCCC1	0	.	.	63*	3	.
CCOC(=O)c1c(NC(=O)CN2CCN(c3ccc(Cl)cc3)CC2)sc(C)c1C	.	0	.	.	5	-2
Cc1cccc2sc(NC(=O)c3cc(S(=O)(=O)N(C)C)ccc3N3CCCC3)nc12	2	87*	5	1	5	-2
CCN(CC)CCn1c(SCC(=O)Nc2cccc(OC)c2)nc2c(sc3ccccc32)c1=O	-2	-8	10	-24	.	7
CCCCCCCCCCCCCCCC[n+]1ccc(/C=N/O)cc1	5	87*	.	88*	.	.
Cc1nnc(NC(=O)CSc2nnc(CC(=O)Nc3ccccc3F)n2C)s1	53*	0	-6	-1	-10	-1
O=c1cc(-c2ccccc2)[nH]n1-c1nc2ccccc2[nH]1	.	41*	-25	.	4	-4
COc1ccc(-c2ccc3c(c2)O[C@H](CN(C)C(=O)Nc2ccccc2F)[C@H](C)CN([C@@H](C)CO)S3(=O)=O)cc1	4	.	5	5	-10	.
CC1NC(=O)NC1CCCCCC(=O)NCCc1ccccc1 (centres undefined)	77*	2	.	-22	7	.
